This is a sample that favours compounds with a hit; in the whole collection about 3.5% have one here.
bCat nuc transl: modulators of beta-catenin nuclear translocation; hit rate 0.3% among 190,000; nuclear translocation activity, % at 5 µM; HeLa beta-catenin nuclear translocation, immunofluorescence imaging;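 active = nuclear translocation activity above 50% at 5 µM, with a well cell count of 50 or more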;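 note: per-cell ratio of nuclear to cytoplasmic median beta-catenin stain intensity; plate controls were DMSO negative control for no effect and GSK-3 inhibitor IX positive control for full effect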
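Test system: human HeLa cells, endogenous beta-catenin. Times: 24 h compound exposure, 37°C. Measured by: beta-catenin immunofluorescence imaging with DAPI.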
MT stabilize HCS: stabilizes microtubules in HeLa cells; AID 2205; % tubulin-high responders, % at 10 µM; HeLa tubulin immunostaining HCS, 24 h; share of cells brighter than vehicle mean+2SD; hit rate 0.83% among 200,000;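 active = plate Z-score above 3 for both tubulin-high and condensed-nucleus cell shares, with cell loss under 80%, at 10 µM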;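 note: anti alpha tubulin signal scored within the nucleus-defined area of each cell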
BB579 growth dn: reduces growth of yeast BB579 in restrictive medium; S. cerevisiae BB579 growth, OD615, 48 h; inhibition, % at 10 µM; hit rate 0.51% among 140,000; AID 804;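 active = inhibition above a set limit, 3 SD over the mean compound inhibition, cut at about 44% in these data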
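Test system: S. cerevisiae DeaD strain BB579 yeast; Medium: restrictive CSMM-D medium; Compound: one dose, 10 µM compound with 0.25% DMSO; Incubation: 4 h cell preincubation, 48 h compound exposure, 30 °C humidified; Signal: OD at 615 nm; Benchmarks: amphotericin B at 10 µg/mL as positive control.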
Yeast life ext: extends the lifespan of yeast. S. cerevisiae growth with nicotinamide, OD615; deaD strain in restrictive glucose medium. inhibition of the nicotinamide effect, % at 10 µM. hit rate 0.68% among 130,000;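 active = inhibition above a set limit, placed 3 SD over the median of all compounds, cut at about 26% in these data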;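 note: 0% = nicotinamide-treated wells and 100% = cells grown without nicotinamide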
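Assay system: engineered S. cerevisiae DeaD replicative-lifespan strain, galactose-grown log-phase cells; Buffer or medium: CSMM-D glucose medium, restrictive; Probe or stimulus: nicotinamide 1.5 mM; Compound: single dose 10 µM compound, 0.25% DMSO; Schedule: 4 h preincubation then 48 h treatment at 30 °C; Technique: OD615 measurement.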
Efa HMGR inh: E. faecalis class II HMG-CoA reductase inhibition. purified E. faecalis HMGR, NADPH absorbance 340 nm kinetic. inhibition, % at 10 µM. hit rate 0.41% among 190,000;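 active = inhibition above a set limit, the median over all tested compounds plus 3 SD, cut at about 9.5% in these data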;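 note: enzyme runs in reverse so mevalonate oxidation gives rising NADPH absorbance; 0% = complete reaction with DMSO and 100% = background rate lacking mevalonate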
RAM inhibit: blocks the yeast RAM network | AID 868 | S. cerevisiae dse1pr::URA3 reporter, 5-FOA growth OD615, 2 d; analog-sensitive cbk1-as2 kinase mutant strain | hit rate 1.8% among 190,000 | inhibition, % at 50 µM;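 active = inhibition above a set limit, 3 SD over mean compound inhibition, cut at about 8.4% in these data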;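 note: 0% = DMSO-only wells with no growth and 100% = 10 µM 1-NA-PP1 full growth; inhibition rescues growth on 5-FOA so higher OD means more RAM inhibition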
* marks the source's active call; other numbers are inactive results; x = not tested or not shown.

SMILES	bCat nuc transl	MT stabilize HCS	BB579 growth dn	Yeast life ext	Efa HMGR inh	RAM inhibit
CCCOCCOC(=O)c1[nH]c2c(c1C)C(=O)CC(c1cc(OC)ccc1OC)C2 (stereo not drawn)	4	11*	-48	0	-4	8
Cc1ccc(Cl)cc1N1CCN(C(=O)c2cn(C)c(=O)c3c2c2ccccc2n3C)CC1	139*	16	-35	-13	3	7
CCOc1ccc2ccccc2c1C(=O)N1CCN(c2ccccc2)CC1	1	47*	-40	-1	3	0
COc1cccc(C(=O)N(c2ccc(C)cc2)C2C=CS(=O)(=O)C2)c1 (stereo not drawn)	0	2	x	x	-1	2
c1ccn2cc(-c3ccc4c(c3)OCCO4)nc2c1	0	3	x	x	1	2
COC(=O)c1cn(NC(=O)c2ccc([N+](=O)[O-])cc2Cl)c(=O)c2ccccc12	-2	3	x	x	-8	2
CC(/C=C1\SC(=S)N(CCC(=O)Nc2nc(C)cs2)C1=O)=C\c1ccccc1	0	x	x	x	x	x
Cc1cccc(COCC(Cc2ccccc2)N2CCN(C(=O)c3cccc(C)c3)CCC2=O)c1 (stereo not drawn)	x	6	-42	13	-1	4
CCOC(=O)c1c(-c2ccc(C)s2)csc1NC(=O)c1cccs1	x	2	-70	-8	1	6
CCOC(=O)C(NC(=O)Cc1ccccc1)(Nc1cc(C)on1)C(F)(F)F (stereo not drawn)	x	4	-40	x	12*	0
O=C(Nc1ccn(Cc2ccccc2F)n1)c1ccc(COc2cccc(Br)c2)cc1	0	2	-22	0	-6	11*
Cc1ccc(Nc2ccc(C(=O)NC3CCCCC3)cn2)cc1	-2	x	x	x	x	x
CC(C)C(c1nnnn1C1CCCC1)N1CCc2ccccc21 (stereo not drawn)	-3	5	-56	-5	-6	1
CC1(C(=O)NCCN2CCOCC2)C=CC2(CCCCC2)N1C(=O)c1ccccc1 (stereo not drawn)	0	6	-47	-4	9.7*	1
NC(=O)c1oc2ccccc2c1NC(=O)C1COc2ccccc2O1 (stereo not drawn)	-4	2	x	x	-4	4
Cc1ccc(C)c2nc(Cl)c(C3NC(=O)c4ccccc4N3)cc12 (stereo not drawn)	14	16*	x	x	-4	6
CN1CCN(c2nc(-c3ccco3)cc(C(F)(F)F)n2)CC1	-3	4	25	-4	-9	-1
Cc1cccc(C)c1NC(=S)N1CC(C)OC(C)C1 (stereo not drawn)	0	x	x	x	x	x
CCn1c(=O)c(C(=O)NNS(=O)(=O)c2ccc(Cl)cc2)c(O)c2ccccc21	0	3	-30	28*	1	1
O=C(COc1ccccc1C(=O)O)Nc1ccc(SC(F)F)cc1	1	1	x	x	-4	1
Cc1ccc(NN2C(=O)C=C(c3ccc(Cl)cc3)C2=O)cc1	x	1	47*	-6	1	1
O=C(COC(=O)CC1c2ccccc2CCN1S(=O)(=O)c1ccc(F)cc1)Nc1ccccc1 (stereo not drawn)	-2	3	5	2	2	8.6*
COc1ccc(/C=C/C(=O)c2ccc3c4c(cccc24)CC3)cc1	-2	6	-6	-2	-9	8.8*
CC(C)(C)N/N=C/c1cc(Cl)cc([N+](=O)[O-])c1O	-4	2	92*	-8	-1	-1
COc1ccc(/C=N/NC(=O)CSc2nnc(CCCc3ccc(OC)c(C)c3)o2)cc1	-2	3	-37	-1	4	10*
SMILES	bCat nuc transl	MT stabilize HCS	BB579 growth dn	Yeast life ext	Efa HMGR inh	RAM inhibit
C=CCNC(=O)O/N=C/c1csc([N+](=O)[O-])c1	-1	x	x	x	x	x
Cc1cc(C=C2C(=O)c3ccccc3C2=O)c(C)n1-c1cccc(C(=O)O)c1	-1	4	x	x	3	8.8*
O=C(OCC(=O)N1CCN(C(=O)c2ccco2)CC1)c1cc(-c2ccc(Cl)c(Cl)c2Cl)nc2ccccc12	x	1	-52	-6	1	9.5*
CCN(CC(=O)Nc1cccc(C(C)=O)c1)S(=O)(=O)c1ccc(C)cc1	8	4	x	x	5	2
O=C(O)c1cc2cc(Cl)cc(Cl)c2oc1=O	-5	5	-33	-26	-7	1
C#Cc1ccc([C@@H]2C=C(C(=O)N3CCN(Cc4ccc5c(c4)OCO5)CC3)O[C@H](OCCCCO)C2)cc1	-1	7	x	x	-3	0
COc1ccc(S(=O)(=O)N2CCCCCC2)cc1N(C)S(=O)(=O)c1ccccc1	2	2	0	6	-7	10*
Oc1c(CN2CCN(c3ccccn3)CC2)cc(Cl)c2cccnc12	2	9	59*	-3	-1	-1
O=C(NCc1ccc2c(c1)OCO2)c1ccc(S(=O)(=O)N2CCOCC2)cc1	2	2	x	x	-1	1
COc1ccccc1-c1cc(C(=O)N2CCCc3ccccc32)no1	x	3	x	x	-3	8
S=C(Nc1ccc(N2CCOCC2)cc1)Nc1ccc2nc(-c3ccco3)c(-c3ccco3)nc2c1	-4	1	-94	37*	3	3
Cc1cccc(-c2ncc(CN3CCN(CC(C)C)C(CCO)C3)cn2)c1 (stereo not drawn)	2	4	x	x	9.6*	2
CC1CCCN(C(=O)N2c3ccccc3Sc3ccccc32)C1 (stereo not drawn)	x	1	-25	-6	-8	10*
COCCn1c(C)cc(C(=O)COC(=O)c2ccc[nH]c2=O)c1C	0	3	-14	5	-5	2
OCCC1CN(Cc2cnc(-c3ccccc3)s2)CCN1Cc1ccccc1 (stereo not drawn)	-1	5	x	x	0	-1
COCCCn1c(SCC(=O)Nc2nnc(C)s2)nnc1-c1ccoc1C	-2	2	-7	60*	1	1
O=C(NNc1ccccc1)/C(=C\c1cccnc1)NC(=O)c1ccccc1	-1	x	x	x	x	x
Cc1cccnc1NC(=S)Nc1ccc(Br)cc1Cl	1	6	x	x	-2	8.5*
Oc1c(I)cc(I)c2cccnc12	x	4	83*	-4	1	-1
CCCn1nnc(NC(=O)c2ccc(-c3cccc(Cl)c3)o2)n1	-1	5	-16	-29	4	-1
CCOC(=O)c1c(NC(=O)COC(=O)C2CC2C)sc(C)c1C (stereo not drawn)	0	2	x	x	1	3
COc1cc(NC(=O)c2ccc(Cl)cc2Cl)ccc1NC(=O)c1cccs1	0	x	x	x	x	x

Compound activity as filed in PubChem BioAssay.
